Screening data from PubChem.
Shown are actives, neighbours in structure and some others; about 4.7% of the full set was active somewhere.
AHR act – human AHR activation. P35869. AHR-responsive luciferase reporter cells, luminescence. activation, % at 5 µM. 320,000 compounds, 2.5% hits. AID 2796; in the data active means activation above about 47%
MC4R antag cAMP – human MC4R antagonism in cAMP assay | inhibition, % at 6.5 µM | MC4R-expressing cells, MTII-stimulated cAMP, LANCE TR-FRET | 360,000 compounds, 0.48% hits | P32245 | AID 540295;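 active means inhibition above its plate's cutoff, the mean of tested wells on that plate plus 3 SD, cut at about 29% in these data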
Target sequence (P32245 whole entry, looked up): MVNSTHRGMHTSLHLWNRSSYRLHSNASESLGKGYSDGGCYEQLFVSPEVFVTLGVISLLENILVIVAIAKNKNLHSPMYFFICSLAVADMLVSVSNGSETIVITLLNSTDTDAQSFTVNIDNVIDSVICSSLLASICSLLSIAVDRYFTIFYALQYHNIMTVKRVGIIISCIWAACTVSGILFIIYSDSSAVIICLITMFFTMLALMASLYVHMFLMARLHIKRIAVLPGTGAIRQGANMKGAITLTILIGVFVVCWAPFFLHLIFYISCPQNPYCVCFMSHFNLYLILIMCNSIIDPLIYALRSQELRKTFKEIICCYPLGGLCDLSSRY
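Assay system: U2OS cells stably expressing human melanocortin 4 receptor (MC4R) / Dosing: 6.5 µM / Timing: compound 30 min, challenge 1 h, detection 1 h / Measured by: Eu-cAMP/anti-cAMP TR-FRET, emission 671 nm / Replicates: singlicate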
FXN GAA850 act – increases GAA850 frataxin promoter reporter activity. activation, % at 6 µM. 360,000 compounds, 0.56% hits. AID 540364. HEK293 lucGAA850 FXN promoter luciferase reporter, 24 h; percent of 10 µM SAHA response;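 active means activation above the average of all compounds screened plus 3 SD, cutoff fixed separately per campaign, cut at about 7.5% in these data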
HTR2A ag – activates the mouse 5-HT2A serotonin receptor; P35363; CHO-K1 mHTR2A beta-arrestin complementation, luminescence; percent of 30 µM serotonin response; activation, % at 7.6 µM; 360,000 compounds, 0.66% hits;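 active means activation above a run cutoff, the mean activation of all tested compounds plus 3 SD, cut at about 14% in these data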
MC4R ag barr – human MC4R agonism via beta-arrestin; U2OS MC4R beta-arrestin complementation, luminescence; percent of melanotan II response, DMSO zero; P32245; AID 540308; activation, % at 8.9 µM; 360,000 compounds, 0.98% hits;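 active means activation above a per-plate cutoff, the mean activation of sample wells on that plate plus 3 SD, cut at about 8% in these data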
AHR act confirm – confirmation of human aryl hydrocarbon receptor activators; shares compounds with AHR act; human cells, AHR-responsive luciferase reporter, luminescence; activation, % at 9 µM; 2,300 compounds, 87% hits; AID 2845; in the data active means activation above about 49%;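 further: HepG2 hepatoma cells carrying a DRE-driven firefly luciferase reporter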
PXR act counter – activates human PXR in AHR activator counter-screen; cell-based PXR reporter, luciferase luminescence; 2,300 compounds, 88% hits; shares compounds with AHR act; activation, % at 11.6 µM; in the data active means activation above about 11%;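 further: human hepatoma DPX-2 cells expressing full-length human PXR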
Of the large screens only hits and unclear results are named; the others gave an inactive call (follow-up assays come after a bar, where shown).

O=C(CSc1nnc(SCc2ccccc2)s1)N/N=C/C=C\c1ccco1	none
C=C1c2ccccc2NC(=S)N1Cc1ccc2c(c1)OCO2	none
O=C(Nc1cccc(S(=O)(=O)N2CCCC2)c1)c1ccc2c(c1)OCO2	AHR act 88 | AHR act confirm 64 | PXR act counter 209
COc1ccc(C(=O)COc2ccccc2C#N)cc1	AHR act 90 | AHR act confirm 67 | PXR act counter 23
CNC(=O)c1sc(-c2ccccn2)nc1C	none
Cc1cc(=O)n(CC(=O)NC2CC2)c2c1c(C)nn2-c1ccccc1	AHR act 88 | AHR act confirm 84 | PXR act counter 77
CCOC(=O)c1ccc(Nc2nc(C)cc(C)c2C#N)cc1	none
Cc1cc(C(=O)NNc2ccc(F)cc2)no1	none
S=c1[nH]nc(-c2cc(-c3ccccc3)n[nH]2)n1/N=C/c1cccs1	AHR act 132 | AHR act confirm 128 | PXR act counter 39
c1ccc2c(c1)CCN(c1nc3ccccc3n3cnnc13)C2	AHR act 86 | AHR act confirm 66 | PXR act counter 19
CCOC(=O)N1CCN(C(=O)CSc2nc3c([nH]c4ccccc43)c(=O)n2CC)CC1	AHR act 101 | AHR act confirm 94 | PXR act counter 54
O=C(Nc1ccccc1C(=O)Nc1ccccc1)c1ccccc1F	AHR act 83 | AHR act confirm 65 | PXR act counter 41
O=C(NCC(c1cccs1)N1CCOCC1)c1ccc(OCc2ccccc2)cc1 (stereo not given)	none
CCn1c(-c2ccccc2)c(C(=O)CCl)c2ccccc21	none
O=C(NCC1CCCO1)c1cc([N+](=O)[O-])ccc1N1CCC(Cc2ccccc2)CC1 (stereo not given)	none
O=C1c2ccccc2C(O)(c2ncc[nH]2)N1CCc1ccccc1 (stereo not given)	AHR act 98 | AHR act confirm 105 | PXR act counter 24
O=C(Nc1ccc(Cl)c(Cl)c1)Nc1ccc([N+](=O)[O-])cn1	AHR act 91 | AHR act confirm 86 | PXR act counter inactive
Cc1ccc(NC(=O)c2ccccc2)cc1	none
O=C(Nc1cccc(S(=O)(=O)N2CCCCCC2)c1)c1ccc2c(c1)OCO2	AHR act 82 | AHR act confirm 62 | PXR act counter 164
OC(c1ccc(F)c(F)c1)c1nc(-c2ccc3ccccc3c2)cs1 (stereo not given)	none (no result: AHR act)
CCOc1ccc(NC(=O)c2cc3ccccc3cc2OC)cc1	AHR act 83 | AHR act confirm 91
Cc1ccc(S(=O)(=O)N(C)CC(=O)OCC(=O)NC(c2ccccc2)c2ccccc2)cc1	none
O=C(CN1C2=NCCN2c2ccccc21)C12CC3CC(CC(C3)C1)C2	AHR act 82 | AHR act confirm 48 | PXR act counter 58
C=CCn1c(O)c(N=NC(=O)CNC(=O)c2ccncc2)c2ccccc21	AHR act 99 | AHR act confirm 70 | PXR act counter 43
O=C(O)C(C=C(Cl)Cl)N1CCOCC1 (stereo not given)	none (no result: AHR act)
N#Cc1ccccc1NC(=S)NC(=O)c1cccnc1	none
Cc1nnc(Nc2ccc3c(c2)OCO3)c2ccccc12	AHR act 84 | AHR act confirm 105 | PXR act counter 161
Cn1c(=O)c2c(nc(/C=C/c3cccc(Cl)c3)n2C)n(C)c1=O	AHR act 86 (no result: MC4R antag cAMP, FXN GAA850 act, HTR2A ag, MC4R ag barr) | AHR act confirm 55
CC(=O)c1cc(O)c2ccccc2c1O	AHR act 90 | AHR act confirm 118 | PXR act counter inactive
CC(=O)c1ccc(NC(=O)C(C)OC(=O)C2CCN(c3ccc(C(F)(F)F)cn3)CC2)cc1 (stereo not given)	none
O=C1OC(c2ccc3ccccc3c2O)(c2ccc3ccccc3c2O)c2ccccc21	none (no result: AHR act)
CC(=O)c1ccc(OCCCC(=O)Nc2ccc(S(=O)(=O)N3CCOCC3)cc2)cc1	none
O=C(Nc1ccc(Br)cc1)c1cc(-c2ccncc2)nc2ccccc12	AHR act 109 | AHR act confirm 97 | PXR act counter 12
N#CC1=C(N)Nc2nc3ccccc3n2C1c1ccc(Cl)cc1 (stereo not given)	AHR act 99 | AHR act confirm 69 | PXR act counter 49
O=C(NCCOc1ccccc1)C1Nc2ccc(C(F)(F)F)cc2C2c3ccccc3CC12 (stereo not given)	AHR act 87 | AHR act confirm inactive | PXR act counter 78
O=c1c2ccccc2nc(/C=C/c2cc(Br)ccc2O)n1CCO	none
CCC(=O)c1ccc2c(c1)OCCO2	none
O=c1c2ccccc2cnn1-c1ccc(Br)cc1	AHR act 136 | AHR act confirm 109 | PXR act counter 38
O=C(C[C@H]1C(=O)N(c2ccc(Br)cc2)C[C@@H]1Cc1ccccc1)Nc1ccccc1	none (no result: AHR act)
CN(C)CCNc1ncnc2c1ncn2[C@H]1CN(Cc2ccc(-c3ccccc3)cc2)C[C@@H](CO)O1	none (no result: AHR act)
C#CCn1c(O)c(N=NC(=O)CNC(=O)c2cccnc2)c2ccccc21	AHR act 92 | AHR act confirm 106 | PXR act counter 25
Nc1ccc2nc(-c3ccc(Cl)cc3)[nH]c2c1	AHR act 167 | AHR act confirm 111 | PXR act counter 33
Cc1cc(N/N=C/c2ccccc2O)c2ccccc2n1	AHR act 107 | AHR act confirm 124 | PXR act counter 13
C=CCNc1ncnc2c1ncn2[C@H]1CN(Cc2cccc3ccccc23)C[C@@H](CO)O1	none (no result: AHR act)
COc1ccc(-c2nc(C#N)c(NCc3ccc(C)cc3)o2)cc1OC	none
c1ccc2nc3c(nc2c1)OCC1CCCCN31 (stereo not given)	AHR act 102 | AHR act confirm 104 | PXR act counter 46
C#CCn1c(O)c(N=NC(=O)CNC(=O)/C=C/c2ccccc2)c2ccccc21	AHR act 91 | AHR act confirm 107 | PXR act counter 52
Cc1ccsc1/C=N/n1c(-c2ccccc2)n[nH]c1=S	AHR act 80 | AHR act confirm 68 | PXR act counter 46
CC(=O)n1cc([C@H]2C=C(C(=O)NCc3ccccc3)O[C@@H](OCCCCO)C2)c2ccccc21	AHR act 87 | AHR act confirm 106 | PXR act counter 61
COc1ccc(NS(=O)CCCc2ccccc2)cc1 (stereo not given)	none (no result: AHR act, MC4R antag cAMP, FXN GAA850 act, MC4R ag barr)
CCOc1ccc(/C=N/NC(=O)c2cc3c(OC)cc(OC)cc3[nH]2)cc1OC	AHR act 85 | AHR act confirm 86 | PXR act counter 21
O=C(N=C1SC2CS(=O)(=O)CC2N1Cc1ccccc1)C1CC1 (stereo not given)	none (no result: AHR act)
